Reference: ChEMBL document CHEMBL1150214, “Isolation, synthesis, and structure-activity relationships of bioactive benzoquinones from Miconia lepidota from the Suriname rainforest” (J Nat Prod, 2001)
In brackets after ≈: the same amount, converted by molar mass.

How the values were obtained:
[1] = system: Saccharomyces cerevisiae; assay: Antifungal activity against Saccharomyces cerevisiae 1353 assessed as concentration required to generate kill-zone of 12 mm in diameter after 48 hrs
[2] = system: Saccharomyces cerevisiae; assay: Antifungal activity against Saccharomyces cerevisiae 7 assessed as concentration required to generate kill-zone of 12 mm in diameter; type: functional
Summary of the method: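 Mutant S. cerevisiae Sc-7 on an agar-based gel, incubated […] with samples. Kill-zone diameters measured; IC12 (µg/mL) is the concentration giving a 12 mm zone. Standard deviations come from three separate experiments.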

[3] = system: Saccharomyces cerevisiae; assay: Antifungal activity against Saccharomyces cerevisiae 1138 assessed as concentration required to generate kill-zone of 12 mm in diameter after 48 hrs; type: functional
Summary of the method: (§1)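 Mutant S. cerevisiae strains on an agar-based gel, incubated 48 h with samples. Inhibition zones measured; IC12 (µg/mL) is the concentration producing a 12 mm diameter kill zone. Values with standard deviations come from three separate experiments.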

[4] = system: Saccharomyces cerevisiae; assay: Antifungal activity against Saccharomyces cerevisiae 1140 assessed as concentration required to generate kill-zone of 12 mm in diameter after 48 hrs; type: functional
Summary of the method: as §1

[5] = system: M109; assay: Cytotoxicity against mouse M109 cells; type: functional, cell-based
Summary of the method: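 In vitro antitumor cytotoxicity in murine Madison Lung Carcinoma (M109) cells, run at Bristol-Myers Squibb; value given as IC50 in µg/mL.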

[6] = system: A2780; assay: Cytotoxicity against human A2780 cells; type: functional, cell-based

Compound	Activity [1]	Activity [2]	Activity [3]	Activity [4]	IC50 [5]	IC50 [6]
COC1=CC(=O)C=C(C)C1=O	830 µg/mL	530 µg/mL	580 µg/mL	630 µg/mL	–	–
CCCCCCCCCCC1=CC(=O)C=C(OC)C1=O	380 µg/mL	3 µg/mL	380 µg/mL	380 µg/mL	10 µg/mL (≈ 35.9 µM)	–
CCCCCCCCCCCCCCCCCCCC1=CC(=O)C=C(OC)C1=O	>2000 µg/mL	>2000 µg/mL	>2000 µg/mL	>2000 µg/mL	–	–
NYSTATIN	–	–	14 µg/mL	13 µg/mL	–	–
CCCCCC1=CC(=O)C=C(OC)C1=O [Primin]	285 µg/mL	48 µg/mL	240 µg/mL	170 µg/mL	10 µg/mL (≈ 48 µM)	2.9 µg/mL (≈ 13.9 µM)
CCCCC1=CC(=O)C=C(OC)C1=O	210 µg/mL	80 µg/mL	220 µg/mL	150 µg/mL	–	3.2 µg/mL (≈ 16.5 µM)
CCC1=CC(=O)C=C(OC)C1=O	233 µg/mL	220 µg/mL	200 µg/mL	140 µg/mL	–	–
COC1=CC(=O)C=C(Cc2ccccc2)C1=O	590 µg/mL	180 µg/mL	460 µg/mL	420 µg/mL	–	–
CCCCCCCC1=CC(=O)C=C(OC)C1=O	220 µg/mL	16 µg/mL	120 µg/mL	130 µg/mL	10 µg/mL (≈ 42.3 µM)	7.9 µg/mL (≈ 33.4 µM)
CCCCC(O)C1=CC(=O)C=C(OC)C1=O (centres undefined)	577 µg/mL	438 µg/mL	536 µg/mL	430 µg/mL	–	–
